ChEMBL document CHEMBL1138199, “Identification of compounds with anti-West Nile Virus activity” (J Med Chem, 2006)

Columns and labels:
West Nile virus [1] = test: Inhibition of West Nile viral Rluc-Neo-Rep in BHK21 cell line; type: functional, organism-based; conditions: BHK-21
In short: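 BHK-21 cell line stably carrying Rluc-Neo-Rep replicon; inhibition read as suppression of Renilla luciferase signal. Initial screen at 30 µM, 1% DMSO final; EC50 (µM) then determined.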

BHK-21 [2] = test: Cytotoxicity against BHK21 cell line by MTT assay; type: functional; conditions: Mesocricetus auratus
In short: (§1)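 MTT cytotoxicity assay run in BHK-21 and Vero cells on compounds giving >50% Rluc inhibition in the primary screens; CC50 reported in µM.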

[3] = Therapeutic index (CC50/EC50) in BHK21 cells; type: cell-based, BHK-21; conditions: hamster, read-out: Ratio CC50/EC50
In short: (§2)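 TI computed as CC50/EC50, using MTT CC50 and replicon EC50 in BHK-21 cells, or MTT CC50 and Rluc-FL-WNV EC50 in Vero cells.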

West Nile virus [4] = test: Inhibition of Rluc-FL-WNV replicon in Vero cells; type: functional, organism-based
In short: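 Vero cells infected with full-length WNV carrying Renilla luciferase reporter (Rluc-FL-WNV), covering entry, replication and assembly; inhibition read as suppression of luciferase signal. Compounds first screened at 30 µM in 1% DMSO final, then EC50 (µM) determined.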

Vero = test: Cytotoxicity against Vero cells by MTT assay; type: functional; conditions: Chlorocebus sabaeus; in short: as §1
[5] = Therapeutic index (CC50/EC50) in Vero cells; type: cell-based; conditions: monkey, read-out: Ratio CC50/EC50; in short: as §2
BHK-21 [6] = test: Inhibition of West Nile virus VLP replicon in BHK21 cell line; type: functional, cell-based; conditions: Mesocricetus auratus
In short: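 Naive BHK-21 cells infected with virus-like particles, made by expressing WNV structural proteins in cells carrying the Rluc-Neo-Rep replicon, which package replicon RNA. This captures entry and replication but not assembly. Inhibition is read as suppression of Renilla luciferase signal. Compounds were given in 1% DMSO final, and EC50 is in µM.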

Row | Structure (SMILES) | EC50 (West Nile virus [1]) | CC50 (BHK-21 [2]) | selectivity ratio [3] | EC50 (West Nile virus [4]) | CC50 (Vero) | selectivity ratio [5] | EC50 (BHK-21 [6])
1 | CCN(CC)C(=O)c1ccc2c(NCCc3c[nH]c4ccccc34)c3ccccc3nc2c1 | 7 µM | 125 µM | 18 | 25 µM | 45 µM | 1.8 | 7 µM
2 | O=C(c1cccc2c(Oc3ccccc3)c3ccccc3nc12)N1CCOCC1 | > 30 µM | 155 µM | < 5.1 | 22 µM | 45 µM | 2 | > 30 µM
3 | O=C(c1ccc([N+](=O)[O-])cc1)N1N=C(c2cccs2)CC1c1ccc(Cl)cc1 (stereo unspecified) | 225 µM | > 300 µM | > 1.3 |  |  |  | 
4 | CN1CCN(c2cc(-c3ccc(C(C)(C)C)cc3)nc3ccccc23)CC1 | 14.5 µM | 50 µM | 3.4 | 15 µM | 20 µM | 1.3 | 8 µM
5 | O=C(c1cccc2c(NCCc3c[nH]c4ccccc34)c3ccccc3nc12)N1CCOCC1 | 20 µM | 250 µM | 13 | > 30 µM | 60 µM | < 2 | 23 µM
6 | CC(C)(C)C(=O)N1N=C(c2cccs2)CC1c1ccc(Cl)cc1 (stereo unspecified) | 60 µM | 90 µM | 1.5 |  |  |  | 
7 | CN1CCN(C(=O)c2cccc3c(Oc4ccccc4)c4ccccc4nc23)CC1 | 20 µM | 150 µM | 7.5 | 20 µM | 50 µM | 2.5 | 20 µM
8 | CN1CCN(C(=O)c2ccc3nc4ccccc4c(Oc4ccccc4)c3c2)CC1 | 21 µM | 100 µM | 4.7 | 20 µM | 80 µM | 4 | 20 µM
9 | CCN(CC)C(=O)c1ccc2nc3ccccc3c(NC3CCN(Cc4ccccc4)CC3)c2c1 | 22 µM | 120 µM | 5.4 | 20 µM | 50 µM | 2.5 | 22 µM
10 | O=C(c1ccccc1)N1N=C(c2cccs2)CC1c1ccc(Br)cc1 (stereo unspecified) | 25 µM | > 300 µM | > 12 | > 30 µM |  |  | 
11 | O=C(Cc1ccccc1)N1N=C(c2cccs2)CC1c1ccc(Cl)cc1 (stereo unspecified) | 20 µM | 65 µM | 3.3 |  |  |  | 
12 | COc1ccc(C2CC(c3cccs3)=NN2C(=O)c2ccccc2)cc1 (stereo unspecified) | 63 µM | > 300 µM | > 4.8 | > 30 µM |  |  | 
13 | O=C(Cc1ccc(Cl)cc1)N1N=C(c2cccs2)CC1c1ccc(Br)cc1 (stereo unspecified) | 19 µM | > 300 µM | > 16 |  |  |  | 
14 | COc1ccc(C2CC(c3cccs3)=NN2C(=O)Cc2ccc(Cl)cc2)cc1 (stereo unspecified) | 30 µM | > 300 µM | > 10 |  |  |  | 
15 | CC(C)(C)C(=O)N1N=C(C(C)(C)C)CC1c1ccc(Cl)cc1 (stereo unspecified) | 27 µM | 60 µM | 2.2 |  |  |  | 
16 | O=C(Cc1ccc(Cl)cc1)N1N=C(c2cccs2)CC1c1ccc(Cl)cc1 (stereo unspecified) | 19 µM | > 300 µM | > 16 |  |  |  | 
17 | O=C(c1ccccc1)N1N=C(c2ccc(Br)s2)CC1c1ccc(Cl)cc1 (stereo unspecified) | 17 µM | > 300 µM | > 18 |  |  |  | 
18 | O=C(c1ccccc1)N1N=C(c2ccccc2)CC1c1ccc(Cl)cc1 (stereo unspecified) | 20 µM | 250 µM | 12.5 |  |  |  | 
19 | CC(C)(C)C1=NN(C(=O)c2ccccc2)C(c2ccc(Cl)cc2)C1 (stereo unspecified) | 57 µM | 65 µM | 1.1 |  |  |  | 
20 | O=C(Cc1ccc(Cl)cc1)N1N=C(c2ccco2)CC1c1ccc(Br)cc1 (stereo unspecified) | 20 µM | > 300 µM | > 15 |  |  |  | 
21 | O=C(c1ccccc1)N1N=C(c2cccs2)CC1c1ccc(F)cc1 (stereo unspecified) | 59 µM | 100 µM | 1.7 |  |  |  | 
22 | O=C(c1ccccc1)N1N=C(c2cccs2)CC1c1ccc([N+](=O)[O-])cc1 (stereo unspecified) | 200 µM | > 300 µM | > 1.5 |  |  |  | 
